# Active and inactive are the calls of the source. No cut-off for these calls is given here.
# Legend:
# [1] = Cytotoxicity against human HepG2 cells after 48 hrs by resazurin based assay; assay type: cell-based
# Outline: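 Cells grown in DMEM with 10% FBS and 1% antibiotic-antimycotic at 37 °C, 5% CO2. Viability read by resazurin reduction. CC50 derived; amphotericin B used as positive cytotoxicity control.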
# [2] = test system: Plasmodium falciparum; assay: Antimalarial activity against Plasmodium falciparum K1 assessed as reduction in parasite stage accumulation index at 10 uM treated at 42 hrs post-invasion for 24 hrs by automated image mining based cytological profiling assay; assay type: functional, organism-based
# Outline: (§1)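 Tightly synchronized cultures exposed from the 42 hpi mid-schizont point for 24 h to 10 µM final. Host cells stained with wheat germ agglutinin-AlexaFluor 488, parasite nuclei with DAPI and live-parasite mitochondria with Mitotracker Red CMXRos. Infected and viable parasitaemia and stage proportions quantified by automated image mining. Stage accumulation indices and parasitaemia reduction index derived.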
# [3] = test system: Plasmodium falciparum; assay: Antimalarial activity against tightly synchronized Plasmodium falciparum W2 assessed as parasite stage accumulation index at late ring stages at 10 uM treated at 6 hrs post-invasion for continuous duration of 36 hrs by automated image mining based cytological profiling assay; assay type: functional
# [4] = test system: Plasmodium falciparum; assay: Antimalarial activity against Plasmodium falciparum K1 assessed as increase in schizonts parasite stage accumulation index at 10 uM treated at 42 hrs post-invasion for 24 hrs by automated image mining based cytological profiling assay; assay type: functional, organism-based; outline: as §1
# [5] = test system: Plasmodium falciparum; assay: Antimalarial activity against Plasmodium falciparum W2 assessed as reduction in culture parasitaemia level at 10 uM treated at 42 hrs post-invasion for 24 hrs by automated image mining based cytological profiling assay; assay type: functional, organism-based; outline: as §1
# [6] = test system: Plasmodium falciparum; assay: Antimalarial activity against tightly synchronized Plasmodium falciparum W2 assessed as parasite stage accumulation index at trophozoites stages at 10 uM treated at 6 hrs post-invasion for continuous duration of 36 hrs by automated image mining based cytological profiling assay; assay type: functional
# [7] = test system: Plasmodium falciparum; assay: Antimalarial activity against tightly synchronized Plasmodium falciparum K1 assessed as parasite stage accumulation index at early ring stages at 10 uM treated at 6 hrs post-invasion for continuous duration of 36 hrs by automated image mining based cytological profiling assay; assay type: functional
# Outline: (§2)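 Tightly synchronized cultures exposed to 10 µM final from 6 hpi (early ring), 18 hpi (late ring) or 30 hpi (mid-trophozoite) for a continuous 36 h. Erythrocytes stained with WGA-AlexaFluor 488, parasite nuclei with DAPI, functional mitochondria with Mitotracker Red CMXRos. Stages (early rings, late rings, trophozoites, schizonts) classified by nuclear spot number and size. Viable parasitaemia and stage accumulation index obtained by automated image analysis.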
# [8] = test system: Plasmodium falciparum; assay: Antimalarial activity against tightly synchronized Plasmodium falciparum K1 assessed as parasite stage accumulation index at trophozoites stages at 10 uM treated at 6 hrs post-invasion for continuous duration of 36 hrs by automated image mining based cytological profiling assay; assay type: functional
# [9] = test system: Plasmodium falciparum; assay: Antimalarial activity against tightly synchronized Plasmodium falciparum HB3 assessed as parasite stage accumulation index at late ring stages at 10 uM treated at 18 hrs post-invasion for continuous duration of 36 hrs by automated image mining based cytological profiling assay; assay type: functional; outline: as §2
# [10] = test system: Plasmodium falciparum; assay: Antimalarial activity against tightly synchronized Plasmodium falciparum W2 assessed as parasite stage accumulation index at late ring stages at 10 uM treated at 18 hrs post-invasion for continuous duration of 36 hrs by automated image mining based cytological profiling assay; assay type: functional; outline: as §2
# [11] = test system: Plasmodium falciparum; assay: Antimalarial activity against Plasmodium falciparum HB3 assessed as reduction in parasite stage accumulation index at 10 uM treated at 42 hrs post-invasion for 24 hrs by automated image mining based cytological profiling assay; assay type: functional; outline: as §1
# [12] = test system: Plasmodium falciparum; assay: Antimalarial activity against tightly synchronized Plasmodium falciparum W2 assessed as parasite stage accumulation index at schizonts stages at 10 uM treated at 6 hrs post-invasion for continuous duration of 36 hrs by automated image mining based cytological profiling assay; assay type: functional; outline: as §2
# [13] = test system: Plasmodium falciparum; assay: Antimalarial activity against Plasmodium falciparum HB3 assessed as increase in schizonts parasite stage accumulation index at 10 uM treated at 42 hrs post-invasion for 24 hrs by automated image mining based cytological profiling assay; assay type: functional; outline: as §1
# [14] = test system: Plasmodium falciparum; assay: Antimalarial activity against tightly synchronized Plasmodium falciparum K1 assessed as parasite stage accumulation index at late ring stages at 10 uM treated at 18 hrs post-invasion for continuous duration of 36 hrs by automated image mining based cytological profiling assay; assay type: functional; outline: as §2
# [15] = test system: Plasmodium falciparum; assay: Antimalarial activity against tightly synchronized Plasmodium falciparum K1 assessed as parasite stage accumulation index at schizonts stages at 10 uM treated at 18 hrs post-invasion for continuous duration of 36 hrs by automated image mining based cytological profiling assay; assay type: functional; outline: as §2
# [16] = test system: Plasmodium falciparum; assay: Antimalarial activity against tightly synchronized Plasmodium falciparum HB3 assessed as parasite stage accumulation index at trophozoites stages at 10 uM treated at 30 hrs post-invasion for continuous duration of 36 hrs by automated image mining based cytological profiling assay; assay type: functional
# [17] = test system: Plasmodium falciparum; assay: Antimalarial activity against tightly synchronized Plasmodium falciparum K1 assessed as parasite stage accumulation index at schizonts stages at 10 uM treated at 6 hrs post-invasion for continuous duration of 36 hrs by automated image mining based cytological profiling assay; assay type: functional; outline: as §2
# [18] = test system: Plasmodium falciparum; assay: Antimalarial activity against Plasmodium falciparum W2 assessed as reduction in parasite stage accumulation index at 10 uM treated at 42 hrs post-invasion for 24 hrs by automated image mining based cytological profiling assay; assay type: functional, organism-based; outline: as §1
# [19] = test system: Plasmodium falciparum; assay: Antimalarial activity against tightly synchronized Plasmodium falciparum HB3 assessed as parasite stage accumulation index at schizonts stages at 10 uM treated at 30 hrs post-invasion for continuous duration of 36 hrs by automated image mining based cytological profiling assay; assay type: functional
# [20] = test system: Plasmodium falciparum; assay: Antimalarial activity against tightly synchronized Plasmodium falciparum W2 assessed as parasite stage accumulation index at early ring stages at 10 uM treated at 6 hrs post-invasion for continuous duration of 36 hrs by automated image mining based cytological profiling assay; assay type: functional; outline: as §2
# [21] = test system: Plasmodium falciparum; assay: Antimalarial activity against tightly synchronized Plasmodium falciparum HB3 assessed as parasite stage accumulation index at late ring stages at 10 uM treated at 6 hrs post-invasion for continuous duration of 36 hrs by automated image mining based cytological profiling assay; assay type: functional; outline: as §2
# [22] = test system: Plasmodium falciparum; assay: Antimalarial activity against tightly synchronized Plasmodium falciparum K1 assessed as parasite stage accumulation index at trophozoites stages at 10 uM treated at 18 hrs post-invasion for continuous duration of 36 hrs by automated image mining based cytological profiling assay; assay type: functional; outline: as §2
# [23] = test system: Plasmodium falciparum; assay: Antimalarial activity against tightly synchronized Plasmodium falciparum HB3 assessed as parasite stage accumulation index at schizonts stages at 10 uM treated at 18 hrs post-invasion for continuous duration of 36 hrs by automated image mining based cytological profiling assay; assay type: functional; outline: as §2
# [24] = test system: Plasmodium falciparum; assay: Antimalarial activity against tightly synchronized Plasmodium falciparum K1 assessed as parasite stage accumulation index at trophozoites stages at 10 uM treated at 30 hrs post-invasion for continuous duration of 36 hrs by automated image mining based cytological profiling assay; assay type: functional; outline: as §2
# [25] = test system: Plasmodium falciparum; assay: Antimalarial activity against tightly synchronized Plasmodium falciparum HB3 assessed as parasite stage accumulation index at early ring stages at 10 uM treated at 6 hrs post-invasion for continuous duration of 36 hrs by automated image mining based cytological profiling assay; assay type: functional
# [26] = test system: Plasmodium falciparum; assay: Antimalarial activity against tightly synchronized Plasmodium falciparum HB3 assessed as parasite stage accumulation index at trophozoites stages at 10 uM treated at 18 hrs post-invasion for continuous duration of 36 hrs by automated image mining based cytological profiling assay; assay type: functional; outline: as §2
# [27] = test system: Plasmodium falciparum; assay: Antimalarial activity against tightly synchronized Plasmodium falciparum HB3 assessed as parasite stage accumulation index at trophozoites stages at 10 uM treated at 6 hrs post-invasion for continuous duration of 36 hrs by automated image mining based cytological profiling assay; assay type: functional; outline: as §2
# [28] = test system: Plasmodium falciparum; assay: Antimalarial activity against tightly synchronized Plasmodium falciparum W2 assessed as parasite stage accumulation index at schizonts stages at 10 uM treated at 18 hrs post-invasion for continuous duration of 36 hrs by automated image mining based cytological profiling assay; assay type: functional
# [29] = test system: Plasmodium falciparum; assay: Antimalarial activity against tightly synchronized Plasmodium falciparum K1 assessed as parasite stage accumulation index at late ring stages at 10 uM treated at 6 hrs post-invasion for continuous duration of 36 hrs by automated image mining based cytological profiling assay; assay type: functional
# [30] = test system: Plasmodium falciparum; assay: Antimalarial activity against tightly synchronized Plasmodium falciparum W2 assessed as parasite stage accumulation index at trophozoites stages at 10 uM treated at 30 hrs post-invasion for continuous duration of 36 hrs by automated image mining based cytological profiling assay; assay type: functional; outline: as §2
# [31] = test system: Plasmodium falciparum; assay: Antimalarial activity against Plasmodium falciparum K1 assessed as reduction in culture parasitaemia level at 10 uM treated at 42 hrs post-invasion for 24 hrs by automated image mining based cytological profiling assay; assay type: functional, organism-based; outline: as §1
# [32] = test system: Plasmodium falciparum; assay: Antimalarial activity against tightly synchronized Plasmodium falciparum W2 assessed as parasite stage accumulation index at trophozoites stages at 10 uM treated at 18 hrs post-invasion for continuous duration of 36 hrs by automated image mining based cytological profiling assay; assay type: functional
# [33] = test system: Plasmodium falciparum; assay: Antimalarial activity against tightly synchronized Plasmodium falciparum W2 assessed as parasite stage accumulation index at schizonts stages at 10 uM treated at 30 hrs post-invasion for continuous duration of 36 hrs by automated image mining based cytological profiling assay; assay type: functional
# [34] = test system: Plasmodium falciparum; assay: Antimalarial activity against Plasmodium falciparum W2 assessed as increase in schizonts parasite stage accumulation index at 10 uM treated at 42 hrs post-invasion for 24 hrs by automated image mining based cytological profiling assay; assay type: functional, organism-based; outline: as §1
# [35] = test system: Plasmodium falciparum; assay: Antimalarial activity against tightly synchronized Plasmodium falciparum HB3 assessed as parasite stage accumulation index at schizonts stages at 10 uM treated at 6 hrs post-invasion for continuous duration of 36 hrs by automated image mining based cytological profiling assay; assay type: functional; outline: as §2
# [36] = test system: Plasmodium falciparum; assay: Antimalarial activity against Plasmodium falciparum HB3 assessed as reduction in culture parasitaemia level at 10 uM treated at 42 hrs post-invasion for 24 hrs by automated image mining based cytological profiling assay; assay type: functional; outline: as §1
# [37] = test system: Plasmodium falciparum; assay: Antimalarial activity against tightly synchronized Plasmodium falciparum K1 assessed as parasite stage accumulation index at schizonts stages at 10 uM treated at 30 hrs post-invasion for continuous duration of 36 hrs by automated image mining based cytological profiling assay; assay type: functional; outline: as §2
compound,measurement,setting,value
C[C@@H]1[C@H](O)[C@@H](C)/C=C/C=C/C=C/C=C/C=C/C=C/C=C/[C@H](O[C@@H]2O[C@H](C)[C@@H](O)[C@H](N)[C@@H]2O)C[C@@H]2O[C@](O)(C[C@@H](O)C[C@@H](O)[C@H](O)CC[C@@H](O)C[C@@H](O)CC(=O)O[C@H]1C)C[C@H](O)[C@H]2C(=O)O [AMPHOTERICIN B],CC50 at 48 h,[1],40 µM
CC(=O)N[C@@H]1[C@@H](O)[C@H](O)[C@@H](CO)O[C@H]1O [N-ACETYLGLUCOSAMINE],inhibition,[2],Active
same,Activity,[3],0.88
same,inhibition,[4],inactive
same,inhibition,[5],Active
same,Activity,[6],0.92
same,Activity,[7],1.33
same,Activity,[8],0.8
same,Activity,[9],1
same,Activity,[10],0.83
same,inhibition,[11],Active
same,Activity,[12],0.54
same,inhibition,[13],inactive
same,Activity,[14],0.86
same,Activity,[15],0.64
same,Activity,[16],0.87
same,Activity,[17],0.66
same,inhibition,[18],Active
same,Activity,[19],0.7
same,Activity,[20],1.52
same,Activity,[21],2.14
same,Activity,[22],1.18
same,Activity,[23],0.51
same,Activity,[24],0.96
same,Activity,[25],1.4
same,Activity,[26],1.06
same,Activity,[27],0.78
same,Activity,[28],1.08
same,Activity,[29],1.32
same,Activity,[30],0.34
same,inhibition,[31],Active
same,Activity,[32],1.12
same,Activity,[33],1.4
same,inhibition,[34],inactive
same,Activity,[35],0.29
same,inhibition,[36],Active
same,Activity,[37],1.04
